Rows were chosen to be rich in hits. Some 2.7% of all compounds tested hit in one or more screens of this group.
PP1 inh – blocks human PP1-alpha phosphatase, a PP5 counter-screen. purified PP1alpha, OMFP fluorescence. inhibition, % at 6.7 µM. 320,000 tested, 0.9% active. AID 2235;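 active = inhibition above the mean inhibition of all tested compounds plus 3 SD, computed separately for each screening campaign, cut at about 15% in these data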
Rpn11 block – Rpn11 (human) deubiquitinase inhibition | human 26S proteasome, Ub4-pepOG fluorescence polarization; 20S core pre-blocked with epoxomicin | O00487 | 360,000 tested, 0.59% active | AID 588493 | inhibition, % at 20 µM;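 active = inhibition at 20 µM, scaled to each plate's controls, above about 33%, limit read from the data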
Target sequence (O00487 whole entry, looked up): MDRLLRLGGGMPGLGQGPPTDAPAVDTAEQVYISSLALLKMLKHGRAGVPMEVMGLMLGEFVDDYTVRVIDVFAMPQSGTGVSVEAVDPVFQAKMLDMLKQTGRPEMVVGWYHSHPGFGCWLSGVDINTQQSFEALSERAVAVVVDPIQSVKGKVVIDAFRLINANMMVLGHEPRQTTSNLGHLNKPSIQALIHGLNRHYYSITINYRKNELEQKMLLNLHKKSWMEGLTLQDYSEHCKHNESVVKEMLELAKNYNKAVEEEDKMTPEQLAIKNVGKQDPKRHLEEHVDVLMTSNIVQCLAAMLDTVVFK
TPT1 inhibitor – blocks Candida albicans tRNA 2'-phosphotransferase | AID 1962 | inhibition, % at 5 µM | recombinant caTPT1, FP RNA substrate dephosphorylation | 300,000 tested, 0.81% active;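 active = inhibition above the mean of all tested compounds plus 3 SD, set per screening campaign, cut at about 24% in these data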
HNF4A DNA FP – change in binding of human HNF4 alpha to DNA | HNF4a-FITC DNA binding, fluorescence polarization, 1 h | 360,000 tested, 0.3% active | P41235 | AID 1224865 | activity change, % at 10 µM; in the data active = activity change above about 30%, passing the limit was not always enough
NadD block – NadD (S. aureus) enzyme inhibition | purified NadD enzyme, colorimetric absorbance read-out | inhibition, % at 20 µM | 360,000 tested, 0.78% active | AID 602399; in the data active = inhibition above about 26%
CSN inh – blocks human CSN-mediated cullin deneddylation; AID 651999; Q92905; Purified CSN, SCF-Nedd8-OG deneddylation, fluorescence polarization; 360,000 tested, 0.38% active; inhibition, % at 12.5 µM;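 active = pattern-corrected inhibition above about 35%, with an unprinted fluorescence ratio check between 0.5 and 1.5, limit read from the data, passing the limit was not always enough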
Target sequence (Q92905 whole entry, looked up, one chain of several): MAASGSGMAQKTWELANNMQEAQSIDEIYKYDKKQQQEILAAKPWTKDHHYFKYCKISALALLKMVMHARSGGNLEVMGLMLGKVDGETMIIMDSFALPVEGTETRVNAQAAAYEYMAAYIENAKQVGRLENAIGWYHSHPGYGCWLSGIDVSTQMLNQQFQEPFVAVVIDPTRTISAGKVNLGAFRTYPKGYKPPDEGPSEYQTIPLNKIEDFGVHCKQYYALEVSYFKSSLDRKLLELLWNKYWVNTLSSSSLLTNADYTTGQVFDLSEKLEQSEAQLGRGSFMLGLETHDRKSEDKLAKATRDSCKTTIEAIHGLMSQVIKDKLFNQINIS
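Schedule: reaction 90 min, room temperature / Assay system: HEK293T-derived human Csn5 enzyme / Input: Csn5 at 0.24 nM final / Measure: inhibition of Csn5 cleavage, % / Control set: substrate-only high control, full reaction low control / Technique: fluorescence polarization of the substrate / Buffer or medium: Tris/NaCl/DTT buffer, pH 7.5 / Reagent: SCFSkp2-Nedd8OG substrate at 10 nM final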
Rpn11 confirm – confirmation of human proteasome Rpn11 inhibitors; AID 602318; purified human 26S proteasome, Ub4-pepOG fluorescence polarization; proteasome pretreated with epoxomicin; 1,900 tested, 29% active; shares compounds with Rpn11 block; inhibition, % at 20 µM
MMP-2 counter – blocks human MMP-2, flagging nonselective RPN11 hits; 1,900 tested, 4% active; shares compounds with Rpn11 block; AID 602330; inhibition, % at 20 µM; recombinant MMP-2, FRET peptide cleavage fluorescence;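 also: human MMP-2 activated beforehand with APMA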
Thrombin FP – counter-screen for RPN11 inhibitors: inhibition of bovine thrombin; bovine thrombin cleavage of Ub4-pepOG, fluorescence polarization; shares compounds with Rpn11 block; 1,900 tested, 13% active; inhibition, % at 20 µM;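 active = mean inhibition at least 40% at 20 µM, or signal 3 deviations below plate average, so some actives read negative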
NadD inh conf – NadD (S. aureus) inhibition, single concentration confirmation; shares compounds with NadD block; purified S. aureus NadD, colorimetric enzyme assay; inhibition, % at 20 µM; 2,000 tested, 13% active; AID 624309; in the data active = inhibition mostly above about 42%, no sharp cut-off; inactive = mostly below about 42%
Each line names hits and unclear results; the compound was inactive in the other large screens (follow-up assays come after a bar, where shown). Rule as the data show it, unless noted: active = inhibition above about 40%; inactive = the rest.

Cc1cccc(C)c1N1C(=O)[C@@H]2C(c3ccccc3Cl)=NO[C@@H]2C1=O	none
COc1cc(/C=C(/C#N)c2ccc(C)cc2)ccc1Oc1ccc([N+](=O)[O-])cn1	none
COc1cc(Cl)c(C)cc1NC(=O)CSc1sc2c(O)cc(=O)[nH]c2c1C#N	Rpn11 block 40, NadD block 42 | Rpn11 confirm inactive | MMP-2 counter inactive | Thrombin FP inactive | NadD inh conf inactive
O=C(CSc1nncs1)Nc1ccc(Cl)cc1C(F)(F)F	none
COCCN(C(=O)COC(=O)/C=C/c1cccc(C(F)(F)F)c1)c1c(N)n(CC(C)C)c(=O)[nH]c1=O	none (no result: PP1 inh, TPT1 inhibitor)
COc1ccc(CN2CCNC(=O)C2CC(=O)N(C)Cc2nccs2)cc1OC (centres undefined)	none
COc1ccc2oc(C(=O)Nc3nc(-c4ccccn4)cs3)c(C)c2c1	Rpn11 block 42, NadD block 34 | Rpn11 confirm 52 | MMP-2 counter inactive | Thrombin FP inactive | NadD inh conf inactive
COc1ccc(Cn2c(C)nc3c(c2=O)c2nc4ccccc4nc2n3Cc2ccco2)cc1	Rpn11 block active, NadD block 38, CSN inh 45 (no result: PP1 inh, TPT1 inhibitor) | Rpn11 confirm inactive | MMP-2 counter inactive | Thrombin FP inactive | NadD inh conf inactive
Cc1ccc(/C=c2\sc3nc(-c4ccccc4Br)nn3c2=O)o1	Rpn11 block 43, NadD block 26, CSN inh 50 | Rpn11 confirm inactive | MMP-2 counter inactive | Thrombin FP inactive | NadD inh conf inactive
Cc1ccc2nc(/N=C(\N)NC(=O)N3c4ccccc4Sc4ccccc43)nc(C)c2c1	Rpn11 block 45, NadD block 31 | Rpn11 confirm inactive | MMP-2 counter inactive | Thrombin FP inactive | NadD inh conf inactive
CCOC(=O)C1=C(C)N=c2sc(=Cc3cc(Cl)c(OCC(=O)O)c(OC)c3)c(=O)n2C1c1ccccc1Cl (centres undefined)	Rpn11 block 51, NadD block 30 (no result: PP1 inh, TPT1 inhibitor) | Rpn11 confirm inactive | MMP-2 counter inactive | Thrombin FP 65 | NadD inh conf inactive
COc1ccc(CC(=O)NNC2=Nc3cccc4cccc2c34)cc1OC	none
CCOC(=O)C1=CCN(S(=O)(=O)c2ccccc2C)C1c1cccc(Br)c1 (centres undefined)	none (no result: PP1 inh, TPT1 inhibitor)
O=c1[nH]c2ccc(Cl)cc2c(-c2ccccc2)c1SC(=S)N1CCOCC1	Rpn11 block 42, NadD block 40 | Rpn11 confirm inactive | MMP-2 counter inactive | Thrombin FP inactive | NadD inh conf inactive
Oc1nc(Nc2ccc(Cl)cc2Cl)sc1/C=C1\C=Nc2ccccc21	Rpn11 block 56, NadD block 42 | Rpn11 confirm 60 | MMP-2 counter inactive | Thrombin FP 45 | NadD inh conf inactive
S=C(NNc1ccnc2cc(Cl)ccc12)Nc1ccc(Cl)cc1Cl	Rpn11 block 44, NadD block 30 | Rpn11 confirm inactive | MMP-2 counter 48 | Thrombin FP inactive | NadD inh conf inactive
N#C/C(=C\c1ccc(-c2cccc([N+](=O)[O-])c2)o1)C(=O)Nc1nc(-c2cccs2)cs1	Rpn11 block 59, NadD block 42 | Rpn11 confirm inactive | MMP-2 counter inactive | Thrombin FP inactive | NadD inh conf inactive
CCOC(=O)N1CCN(C(C(=O)NC2CCCC2)c2cccc(OC)c2OC)CC1 (centres undefined)	none (no result: PP1 inh, Rpn11 block, TPT1 inhibitor, NadD block)
O=C(Nc1ccc(N2CCCC2)cc1)c1cc(Cl)ccc1Cl	Rpn11 block 77, NadD block 52 | Rpn11 confirm inactive | MMP-2 counter inactive | Thrombin FP inactive | NadD inh conf inactive
CCc1cc(/C(Cc2ccc3ccccc3n2)=N\O)c(O)cc1O	none
COCCNC(=S)N1CCC2CC1c1cc(-c3ccc4c(c3)OCO4)ccc12 (centres undefined)	none (no result: PP1 inh, TPT1 inhibitor)
Cc1cccc(NC(=O)CSCC(=O)Nc2ccc(S(=O)(=O)N3CCCC3)cc2)c1	none
CN(c1ccc(OCC(=O)OCC(=O)Nc2ccc([N+](=O)[O-])cc2)cc1)S(=O)(=O)c1cccs1	none (no result: PP1 inh, TPT1 inhibitor)
CC(=O)O[C@@H](C[C@@H](C)C1=C2C[C@H](O)C3[C@@]4(C)CCC(=O)C(C)(C)C4CC[C@]3(C)[C@@]2(C)CC1)[C@H]1OC1(C)C (some centres undefined)	none (no result: PP1 inh, TPT1 inhibitor)
CCN(CC)c1nc2c3c(nc4c(c3c1C#N)CC(=O)N4c1ccc(Cl)cc1)NC(C)=N2	Rpn11 block 43, NadD block 45 | Rpn11 confirm inactive | MMP-2 counter inactive | Thrombin FP inactive | NadD inh conf inactive
COc1ccccc1C(CNC(=O)c1cc(S(=O)(=O)N2CCOCC2)ccc1C)N1CCCC1 (centres undefined)	none (no result: TPT1 inhibitor)
Cn1c(=O)c2[nH]c(C3CC3)nc2n(C)c1=O	none (no result: PP1 inh, TPT1 inhibitor)
Cc1ccc(C=C2C=C(c3ccccc3)OC2=O)cc1	none (no result: PP1 inh, TPT1 inhibitor)
CCOc1ccc2c(ccc(/C=C/c3cc(C)c4cccnc4c3O)[n+]2C)c1	Rpn11 block 112, NadD block 55 (no result: PP1 inh, TPT1 inhibitor) | Rpn11 confirm 102 | MMP-2 counter 75 | Thrombin FP inactive | NadD inh conf 89
O=C(COc1ccc([N+](=O)[O-])cc1)NNC(=O)Nc1ccccc1F	none
CC(=O)NCCCc1nc2ccccc2n1Cc1cc(C)ccc1C	none
O=C(NC[C@H]1CCCO1)c1cccc2c1C(=O)c1ccc(-c3ccc(F)cc3OCc3ccccc3)cc1S2(=O)=O	none (no result: PP1 inh, TPT1 inhibitor)
O=C(C[C@H]1C[C@H](C(=O)N2CCOCC2)[C@@]2(CCC3CCCC3)c3[nH]c4cc(-c5ccco5)ccc4c3CCN2C1=O)NCCC1=CCCCC1	Rpn11 block 38, NadD block 29 (no result: PP1 inh, TPT1 inhibitor) | Rpn11 confirm inactive | MMP-2 counter inactive | Thrombin FP inactive | NadD inh conf inactive
O=C(Cn1c2ccccc2c(=O)c2ccccc21)N/N=C/c1cc([N+](=O)[O-])ccc1N1CCCCC1	Rpn11 block 59, NadD block 47 | Rpn11 confirm inactive | MMP-2 counter inactive | Thrombin FP inactive | NadD inh conf inactive
C[C@]12c3[nH]c4cc(-c5ccco5)ccc4c3CCN1C(=O)[C@@H](CC(=O)NCC13CC4CC(CC(C4)C1)C3)C[C@@H]2C(=O)N1CCCCC1	Rpn11 block 39, NadD block 50 (no result: PP1 inh, TPT1 inhibitor) | Rpn11 confirm inactive | MMP-2 counter inactive | Thrombin FP inactive | NadD inh conf inactive
COC(=O)c1cccnc1SCc1ccccc1	none

Source: PubChem BioAssay (several laboratories)
